For three compounds, Activity and IC50 results are on record in ChEMBL document CHEMBL5678818, “Discovery of potent SOS1 inhibitors that block RAS activation via disruption of the RAS-SOS1 interaction” (Proc Natl Acad Sci U S A, 2019).

In general, IC50 refers to the midpoint of a concentration-inhibition curve.

Assay [1] has as its target T1, Cyclin-dependent kinase 11A (Homo sapiens) (UniProt Q9UQ88).
T1 sequence (whole entry): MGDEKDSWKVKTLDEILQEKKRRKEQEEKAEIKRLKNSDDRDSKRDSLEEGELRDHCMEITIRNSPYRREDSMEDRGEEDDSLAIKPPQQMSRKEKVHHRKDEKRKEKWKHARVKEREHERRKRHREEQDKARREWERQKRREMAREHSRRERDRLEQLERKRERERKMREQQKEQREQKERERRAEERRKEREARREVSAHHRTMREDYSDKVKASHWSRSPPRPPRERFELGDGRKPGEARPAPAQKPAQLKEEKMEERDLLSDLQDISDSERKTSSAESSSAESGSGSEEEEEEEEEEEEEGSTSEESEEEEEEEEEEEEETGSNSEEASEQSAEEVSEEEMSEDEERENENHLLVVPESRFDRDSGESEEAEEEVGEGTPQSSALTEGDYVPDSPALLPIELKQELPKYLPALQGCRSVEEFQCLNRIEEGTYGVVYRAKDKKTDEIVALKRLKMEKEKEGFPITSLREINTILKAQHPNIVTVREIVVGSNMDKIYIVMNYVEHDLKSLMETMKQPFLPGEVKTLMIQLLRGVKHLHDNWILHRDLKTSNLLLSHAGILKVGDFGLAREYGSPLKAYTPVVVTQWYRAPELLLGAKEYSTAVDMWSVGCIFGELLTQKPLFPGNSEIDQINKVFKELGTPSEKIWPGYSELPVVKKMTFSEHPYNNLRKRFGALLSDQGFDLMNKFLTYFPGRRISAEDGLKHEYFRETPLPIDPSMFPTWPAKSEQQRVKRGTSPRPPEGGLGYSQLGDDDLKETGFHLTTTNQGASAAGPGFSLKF
Kind of assay: Inhibition of CDC2L2 (unknown origin) assessed as residual activity at 1000 nM by KINOMEscan analysis relative to control.

The target in assay [2] is T2, Interleukin-1 receptor-associated kinase 4 (Homo sapiens) (UniProt Q9NWZ3).
T2 sequence (whole entry): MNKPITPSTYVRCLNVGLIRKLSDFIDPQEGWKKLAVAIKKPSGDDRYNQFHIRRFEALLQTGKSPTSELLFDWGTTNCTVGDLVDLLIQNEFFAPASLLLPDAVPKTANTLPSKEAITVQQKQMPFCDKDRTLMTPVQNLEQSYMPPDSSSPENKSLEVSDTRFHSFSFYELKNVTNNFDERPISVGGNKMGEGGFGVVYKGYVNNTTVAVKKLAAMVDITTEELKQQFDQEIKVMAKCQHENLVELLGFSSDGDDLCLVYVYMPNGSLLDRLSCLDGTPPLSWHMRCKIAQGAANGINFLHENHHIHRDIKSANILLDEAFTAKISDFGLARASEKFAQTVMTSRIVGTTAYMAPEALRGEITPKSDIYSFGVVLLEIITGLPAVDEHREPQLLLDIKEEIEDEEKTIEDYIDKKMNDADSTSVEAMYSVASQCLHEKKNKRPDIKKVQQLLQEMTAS
The assay can be described thus: Inhibition of IRAK4 (unknown origin) assessed as residual activity at 1000 nM by KINOMEscan analysis relative to control.

For assay [3], the system named is Mast/stem cell growth factor receptor Kit (Homo sapiens), P10721 [V559D,V654A]. The assay can be described thus: Inhibition of KIT V559D/V654A mutant (unknown origin) assessed as residual activity at 1000 nM by KINOMEscan analysis relative to control.
Sequence of Mast/stem cell growth factor receptor Kit (Homo sapiens), P10721 [V559D,V654A] (P10721 whole entry V559D/V654A, the tested form may be a part): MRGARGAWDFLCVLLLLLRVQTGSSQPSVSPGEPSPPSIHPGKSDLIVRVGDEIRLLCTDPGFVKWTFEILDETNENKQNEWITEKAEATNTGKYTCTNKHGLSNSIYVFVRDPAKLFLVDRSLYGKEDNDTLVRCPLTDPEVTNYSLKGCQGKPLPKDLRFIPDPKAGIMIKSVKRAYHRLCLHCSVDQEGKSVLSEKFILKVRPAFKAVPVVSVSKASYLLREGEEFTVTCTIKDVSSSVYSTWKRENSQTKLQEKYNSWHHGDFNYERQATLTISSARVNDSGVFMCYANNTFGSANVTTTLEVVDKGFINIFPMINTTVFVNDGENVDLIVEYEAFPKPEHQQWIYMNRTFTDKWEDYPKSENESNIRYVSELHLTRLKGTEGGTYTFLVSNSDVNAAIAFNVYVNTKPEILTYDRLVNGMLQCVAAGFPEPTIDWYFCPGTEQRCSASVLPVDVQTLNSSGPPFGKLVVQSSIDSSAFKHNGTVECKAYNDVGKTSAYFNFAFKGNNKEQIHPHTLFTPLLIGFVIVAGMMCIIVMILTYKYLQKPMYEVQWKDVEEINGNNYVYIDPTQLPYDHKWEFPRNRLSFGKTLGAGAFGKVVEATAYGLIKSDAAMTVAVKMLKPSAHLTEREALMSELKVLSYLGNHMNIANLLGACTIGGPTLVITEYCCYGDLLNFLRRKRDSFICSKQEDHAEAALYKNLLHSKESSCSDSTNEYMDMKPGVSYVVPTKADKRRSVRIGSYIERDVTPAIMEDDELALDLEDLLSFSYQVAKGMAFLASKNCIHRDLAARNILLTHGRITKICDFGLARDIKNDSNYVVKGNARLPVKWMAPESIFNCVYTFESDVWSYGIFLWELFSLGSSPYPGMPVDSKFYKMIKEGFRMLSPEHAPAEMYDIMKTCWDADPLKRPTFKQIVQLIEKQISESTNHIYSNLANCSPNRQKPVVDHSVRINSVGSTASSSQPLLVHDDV
Assay [4] deals with LIM domain kinase 2 (Homo sapiens) (UniProt P53671). The assay can be described thus: Inhibition of LIMK2 (unknown origin) assessed as residual activity at 1000 nM by KINOMEscan analysis relative to control.
Sequence of LIM domain kinase 2 (Homo sapiens) (P53671 whole entry, looked up, the tested form may be a part): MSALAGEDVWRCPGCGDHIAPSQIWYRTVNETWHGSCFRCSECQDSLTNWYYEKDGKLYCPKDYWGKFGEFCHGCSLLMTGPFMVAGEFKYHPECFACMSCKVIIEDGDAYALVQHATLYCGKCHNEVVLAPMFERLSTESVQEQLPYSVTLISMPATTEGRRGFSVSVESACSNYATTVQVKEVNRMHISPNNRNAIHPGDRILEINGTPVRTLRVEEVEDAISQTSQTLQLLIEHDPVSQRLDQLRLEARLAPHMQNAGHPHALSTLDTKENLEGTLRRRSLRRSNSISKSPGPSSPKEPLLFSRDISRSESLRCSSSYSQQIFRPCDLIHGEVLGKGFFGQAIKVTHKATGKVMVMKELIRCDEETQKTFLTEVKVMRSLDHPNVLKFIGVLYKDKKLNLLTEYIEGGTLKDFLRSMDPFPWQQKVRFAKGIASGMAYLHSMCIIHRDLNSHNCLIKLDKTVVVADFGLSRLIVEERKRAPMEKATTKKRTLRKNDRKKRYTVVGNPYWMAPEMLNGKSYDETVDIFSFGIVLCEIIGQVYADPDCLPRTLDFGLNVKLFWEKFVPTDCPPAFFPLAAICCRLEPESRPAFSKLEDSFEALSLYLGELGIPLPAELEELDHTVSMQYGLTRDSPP
The subject of assay [5] is Hepatocyte growth factor receptor (Homo sapiens), P08581 [M1250T]. The assay can be described thus: Inhibition of MET M1250T mutant (unknown origin) assessed as residual activity at 1000 nM by KINOMEscan analysis relative to control.
Assay [6] addresses Mitogen-activated protein kinase kinase kinase 11 (Homo sapiens) (UniProt Q16584). Kind of assay: Inhibition of MLK3 (unknown origin) assessed as residual activity at 1000 nM by KINOMEscan analysis relative to control.
The target in assay [7] is Phosphatidylinositol 4,5-bisphosphate 3-kinase catalytic subunit beta isoform (Homo sapiens) (UniProt P42338). Kind of assay: Inhibition of PIK3CB (unknown origin) assessed as residual activity at 1000 nM by KINOMEscan analysis relative to control.
Sequence of Phosphatidylinositol 4,5-bisphosphate 3-kinase catalytic subunit beta isoform (Homo sapiens) (P42338 whole entry, looked up, canonical isoform): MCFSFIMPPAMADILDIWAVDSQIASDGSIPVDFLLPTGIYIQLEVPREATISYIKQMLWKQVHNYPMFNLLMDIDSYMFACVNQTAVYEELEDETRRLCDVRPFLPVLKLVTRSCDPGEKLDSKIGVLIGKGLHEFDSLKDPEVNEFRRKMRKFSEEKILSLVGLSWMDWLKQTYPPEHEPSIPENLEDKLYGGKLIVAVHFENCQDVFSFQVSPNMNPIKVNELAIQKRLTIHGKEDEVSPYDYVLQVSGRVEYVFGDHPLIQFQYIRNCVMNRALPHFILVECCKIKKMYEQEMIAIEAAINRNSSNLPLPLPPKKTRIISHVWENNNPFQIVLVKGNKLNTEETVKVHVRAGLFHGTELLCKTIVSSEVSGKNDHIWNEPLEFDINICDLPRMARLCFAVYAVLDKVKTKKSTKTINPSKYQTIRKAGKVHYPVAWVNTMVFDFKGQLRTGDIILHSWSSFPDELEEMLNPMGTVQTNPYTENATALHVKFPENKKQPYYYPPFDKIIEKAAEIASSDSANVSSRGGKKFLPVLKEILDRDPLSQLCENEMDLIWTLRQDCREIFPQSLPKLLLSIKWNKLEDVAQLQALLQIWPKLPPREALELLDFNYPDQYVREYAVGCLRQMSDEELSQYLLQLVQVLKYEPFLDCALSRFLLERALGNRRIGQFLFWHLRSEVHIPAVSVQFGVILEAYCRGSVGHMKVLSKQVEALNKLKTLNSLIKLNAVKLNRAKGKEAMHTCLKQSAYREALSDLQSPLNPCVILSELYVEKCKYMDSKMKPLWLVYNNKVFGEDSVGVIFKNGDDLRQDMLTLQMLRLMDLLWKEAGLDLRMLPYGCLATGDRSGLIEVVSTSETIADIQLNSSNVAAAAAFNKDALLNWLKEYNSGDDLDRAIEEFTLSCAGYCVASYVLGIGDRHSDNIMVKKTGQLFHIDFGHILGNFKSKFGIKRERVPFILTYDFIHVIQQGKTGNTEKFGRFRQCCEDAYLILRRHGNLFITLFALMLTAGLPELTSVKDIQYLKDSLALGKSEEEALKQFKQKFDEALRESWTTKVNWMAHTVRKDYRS
The target in assay [8] is Proto-oncogene tyrosine-protein kinase receptor Ret (Homo sapiens) (UniProt P07949). Kind of assay: Inhibition of RET (unknown origin) assessed as residual activity at 1000 nM by KINOMEscan analysis relative to control.
Assay [9] has as its target Serine/threonine-protein kinase WNK3 (Homo sapiens) (UniProt Q9BYP7). The assay can be described thus: Inhibition of WNK3 (unknown origin) assessed as residual activity at 1000 nM by KINOMEscan analysis relative to control.
The subject of the next assay is K562. Kind of assay: Antiproliferative activity against human K562 cells assessed as inhibition of cell viability incubated for 72 hrs by Cell Titer Glo assay. The note with it: K562, 72 h. The class given is functional, cell-based. The method, boiled down:
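K-562 cells (wild-type KRAS, sourced from ATCC) were tested for antiproliferative response.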
A general note: Cellular ATP, detected with luciferase, serves as a proxy for viable cell number.

The target in assay [10] is Serine/threonine-protein kinase PAK 1 (Homo sapiens) (UniProt Q13153). The assay can be described thus: Inhibition of PAK1 (unknown origin) assessed as residual activity at 1000 nM by KINOMEscan analysis relative to control.
Sequence of Serine/threonine-protein kinase PAK 1 (Homo sapiens) (Q13153 whole entry, looked up): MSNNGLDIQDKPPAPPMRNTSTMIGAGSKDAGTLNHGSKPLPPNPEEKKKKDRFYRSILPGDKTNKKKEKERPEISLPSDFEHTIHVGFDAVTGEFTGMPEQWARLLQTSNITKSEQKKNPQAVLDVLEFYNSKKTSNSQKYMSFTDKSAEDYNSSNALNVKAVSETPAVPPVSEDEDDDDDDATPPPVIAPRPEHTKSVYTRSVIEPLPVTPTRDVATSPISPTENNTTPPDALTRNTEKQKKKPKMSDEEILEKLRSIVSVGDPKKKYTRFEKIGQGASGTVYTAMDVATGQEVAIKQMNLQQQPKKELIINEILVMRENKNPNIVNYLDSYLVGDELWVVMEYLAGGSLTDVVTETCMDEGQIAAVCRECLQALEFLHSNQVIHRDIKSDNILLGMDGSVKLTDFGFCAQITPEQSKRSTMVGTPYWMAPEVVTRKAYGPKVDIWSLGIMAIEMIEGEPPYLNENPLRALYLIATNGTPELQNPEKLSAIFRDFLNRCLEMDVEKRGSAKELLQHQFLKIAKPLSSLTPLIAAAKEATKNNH

Sequence of Serine/threonine-protein kinase WNK3 (Homo sapiens) (Q9BYP7 whole entry): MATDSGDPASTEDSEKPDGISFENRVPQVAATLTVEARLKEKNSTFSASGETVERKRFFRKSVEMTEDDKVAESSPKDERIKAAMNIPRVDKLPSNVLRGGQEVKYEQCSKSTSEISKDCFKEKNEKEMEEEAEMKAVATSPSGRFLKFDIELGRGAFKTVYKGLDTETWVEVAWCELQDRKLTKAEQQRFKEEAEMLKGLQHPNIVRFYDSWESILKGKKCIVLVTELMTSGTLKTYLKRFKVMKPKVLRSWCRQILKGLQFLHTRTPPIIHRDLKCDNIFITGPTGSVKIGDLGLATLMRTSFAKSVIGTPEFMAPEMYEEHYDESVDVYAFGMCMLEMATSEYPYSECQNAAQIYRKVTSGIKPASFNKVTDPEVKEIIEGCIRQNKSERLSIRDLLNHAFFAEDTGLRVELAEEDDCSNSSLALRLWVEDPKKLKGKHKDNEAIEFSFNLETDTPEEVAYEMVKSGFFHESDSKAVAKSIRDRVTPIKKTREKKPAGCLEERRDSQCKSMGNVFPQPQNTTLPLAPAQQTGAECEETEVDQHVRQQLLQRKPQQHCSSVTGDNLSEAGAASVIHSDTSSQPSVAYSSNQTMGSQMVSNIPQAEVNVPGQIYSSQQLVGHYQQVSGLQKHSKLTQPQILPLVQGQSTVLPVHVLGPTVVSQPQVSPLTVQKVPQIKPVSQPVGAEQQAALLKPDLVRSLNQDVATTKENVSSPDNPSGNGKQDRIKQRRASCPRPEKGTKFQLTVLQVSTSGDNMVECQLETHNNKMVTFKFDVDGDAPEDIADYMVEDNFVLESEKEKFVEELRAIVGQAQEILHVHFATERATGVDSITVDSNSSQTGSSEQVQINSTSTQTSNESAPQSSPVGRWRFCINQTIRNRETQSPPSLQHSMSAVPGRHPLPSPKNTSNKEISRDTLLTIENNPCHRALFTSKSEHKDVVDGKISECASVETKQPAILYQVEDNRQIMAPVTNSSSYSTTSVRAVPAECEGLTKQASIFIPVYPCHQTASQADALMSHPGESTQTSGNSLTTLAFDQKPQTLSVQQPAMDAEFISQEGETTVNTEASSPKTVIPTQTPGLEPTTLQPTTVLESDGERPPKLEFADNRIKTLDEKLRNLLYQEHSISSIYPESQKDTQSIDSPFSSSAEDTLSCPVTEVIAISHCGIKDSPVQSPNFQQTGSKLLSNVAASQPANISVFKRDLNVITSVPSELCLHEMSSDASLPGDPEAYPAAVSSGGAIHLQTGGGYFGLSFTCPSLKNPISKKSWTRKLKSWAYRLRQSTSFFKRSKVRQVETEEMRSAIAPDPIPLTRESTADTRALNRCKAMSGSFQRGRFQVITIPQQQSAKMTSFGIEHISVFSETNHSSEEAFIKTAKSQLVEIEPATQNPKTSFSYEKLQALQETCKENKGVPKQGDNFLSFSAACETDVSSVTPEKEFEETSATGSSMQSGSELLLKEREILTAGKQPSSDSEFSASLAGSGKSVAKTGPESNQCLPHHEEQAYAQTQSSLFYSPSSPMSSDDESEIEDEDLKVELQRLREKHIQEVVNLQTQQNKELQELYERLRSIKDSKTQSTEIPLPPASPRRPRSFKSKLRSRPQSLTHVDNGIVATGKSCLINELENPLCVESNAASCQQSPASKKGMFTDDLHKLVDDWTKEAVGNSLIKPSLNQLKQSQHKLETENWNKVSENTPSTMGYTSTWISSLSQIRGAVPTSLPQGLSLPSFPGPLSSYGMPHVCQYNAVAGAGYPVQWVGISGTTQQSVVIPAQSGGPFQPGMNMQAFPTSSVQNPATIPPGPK

In the case of `COc1cc2nc(C)nc(N[C@H](C)c3cccc(-c4cn[nH]c4)c3)c2cc1OC`, the Activity came to 100% in assay [1]; 59% in assay [2]; 92% in assay [3]; 100% in assay [4]; 100% in assay [5]; 100% in assay [6]. In addition, the Activity in [7] turned out to be 89%; in assay [8], 94%; in assay [9] it was 93%; in assay [10], 62%. In addition, the IC50 with K562 came to 3100 nM.

As for `COc1cc2ncnc(N[C@H](C)c3cccc4ccccc34)c2cc1OC`, the Activity in [1] is 99%; in assay [2] it was 83%; in assay [3], 100%; in assay [4] it was 92%; in [5] it was 98%; in [6] it was 100%. The Activity is 13% in assay [7], 92% in assay [8], 99% in assay [9] and 90% in assay [10].

Regarding `CNCc1ccccc1-c1csc([C@@H](C)Nc2nc(C)nc3cc(OC)c(OC)cc23)c1` [BAY-293], the IC50 in the assay on K562 turned out to be 1090 nM.
